From ChEMBL document CHEMBL4402525, “Potential Tools for Eradicating HIV Reservoirs in the Brain: Development of Trojan Horse Prodrugs for the Inhibition of P-Glycoprotein with Anti-HIV-1 Activity” (J Med Chem, 2020)
Active and inactive are the calls of the source. No cut-off for these calls is given here.

Legend:
[1] = system: Human immunodeficiency virus 1; assay: Antiviral activity against HIV1 LAI infected in human 12D7 cells overexpressing p-gp assessed as reduction in P24 level at 0.08 to 1.25 uM incubated for 3 days followed by replacement of fresh medium containing compound and measured after 3 days by ELISA; type: functional, organism-based; conditions: M:B_Lai
Summary of the method: (§1)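 12D7 CD4+ T cells in log phase, resuspended at 1 million/mL, infected 4 h with 500 TCID50 HIV-1 LAI, washed three times, plated at 75 000 cells/mL; compound added at 0.05% DMSO in RPMI 1640 with 10% FBS, L-glutamine and penicillin/streptomycin; medium with same compound level renewed day 3; day-6 supernatant p24 (gag) quantified by ELISA; duplicate runs.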

P-gp (ABCB1) [2] = molecular target: T1, P-gp (ABCB1) (Homo sapiens, UniProt P08183); assay: Inhibition of P-gp in human 12D7-MDR cells up to 500 uM using calcein-AM as substrate after 30 mins by flow cytometric analysis relative to control; conditions: probe calcein-AM
T1 sequence (P08183 whole entry): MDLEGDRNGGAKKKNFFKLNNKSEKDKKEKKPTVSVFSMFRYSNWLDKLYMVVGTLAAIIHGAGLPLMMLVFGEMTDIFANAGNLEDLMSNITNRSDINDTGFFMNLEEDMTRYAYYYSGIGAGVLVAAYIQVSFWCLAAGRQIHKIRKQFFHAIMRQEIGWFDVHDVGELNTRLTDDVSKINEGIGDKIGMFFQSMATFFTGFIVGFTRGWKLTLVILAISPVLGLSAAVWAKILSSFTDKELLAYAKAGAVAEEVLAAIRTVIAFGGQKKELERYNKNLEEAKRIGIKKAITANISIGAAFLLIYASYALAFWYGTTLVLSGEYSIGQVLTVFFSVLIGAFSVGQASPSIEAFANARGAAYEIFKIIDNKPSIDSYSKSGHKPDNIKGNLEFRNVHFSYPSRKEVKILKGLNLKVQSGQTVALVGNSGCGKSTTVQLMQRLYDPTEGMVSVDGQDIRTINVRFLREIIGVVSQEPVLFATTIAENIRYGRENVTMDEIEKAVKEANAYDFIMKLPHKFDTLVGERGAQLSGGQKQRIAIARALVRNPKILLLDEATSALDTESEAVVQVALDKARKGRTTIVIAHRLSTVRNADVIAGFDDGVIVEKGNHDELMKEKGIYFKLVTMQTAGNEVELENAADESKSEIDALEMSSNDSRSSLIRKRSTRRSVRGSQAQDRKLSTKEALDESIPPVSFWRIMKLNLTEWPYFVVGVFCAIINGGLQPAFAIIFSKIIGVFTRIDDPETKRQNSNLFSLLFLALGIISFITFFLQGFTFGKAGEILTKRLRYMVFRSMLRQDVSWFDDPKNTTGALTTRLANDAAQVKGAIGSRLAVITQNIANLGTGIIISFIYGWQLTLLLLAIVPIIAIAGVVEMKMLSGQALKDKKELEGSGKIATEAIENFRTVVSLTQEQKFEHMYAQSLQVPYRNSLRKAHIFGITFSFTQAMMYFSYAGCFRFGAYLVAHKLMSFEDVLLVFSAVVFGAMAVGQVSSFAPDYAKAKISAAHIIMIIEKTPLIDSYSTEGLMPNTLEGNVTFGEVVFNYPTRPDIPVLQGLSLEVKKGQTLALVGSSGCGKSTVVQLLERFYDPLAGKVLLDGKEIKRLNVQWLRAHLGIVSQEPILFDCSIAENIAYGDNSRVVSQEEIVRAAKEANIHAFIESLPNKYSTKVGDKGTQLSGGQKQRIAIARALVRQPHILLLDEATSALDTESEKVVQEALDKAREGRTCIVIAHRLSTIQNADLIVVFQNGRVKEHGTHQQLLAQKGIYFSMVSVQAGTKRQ

P-gp (ABCB1) [3] = molecular target: T1, P-gp (ABCB1); assay: Inhibition of P-gp in human 12D7-MDR cells up to 500 uM using NBD-Aba as substrate after 30 mins by flow cytometric analysis relative to control; conditions: probe NBD-Aba
[4] = system: Human immunodeficiency virus 1; assay: Antiviral activity against HIV1 LAI infected in human 12D7 cells overexpressing p-gp assessed as reduction in P24 level at 1:1 ratio of test compound to abacavir incubated for 3 days followed by followed by replacement of fresh medium containing compound and measured after 3 days by ELISA; type: functional, organism-based; conditions: M:B_Lai; summary of the method: as §1
[5] = Produrg conversion in pH 7.4 PBS/30% methanol assessed as DTT-mediated nelfinavir formation by measuring half life at 4 uM in presence of 250 mM DTT by UPLC-MS analysis; type: ADME; conditions: buffer, pH 7.4, 4 µM
Summary of the method: (§2)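 Heterodimer at 4 μM was incubated at 37 °C with 250 mM DTT or 10 mM GSH. The solvent was degassed 30% methanol/PBS (pH ~ 7.4) containing 5 μM quinine as internal standard. Reductant-triggered release of the monomeric drugs was followed over time and given as t1/2.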

[6] = Produrg conversion in pH 7.4 PBS/30% methanol assessed as DTT-mediated abacavir formation by measuring half life at 4 uM in presence of 250 mM DTT by UPLC-MS analysis; type: ADME; conditions: buffer, pH 7.4, 4 µM; summary of the method: as §2
[7] = Produrg conversion in pH 7.4 PBS/30% methanol assessed as GSH-mediated abacavir formation by measuring half life at 4 uM in presence of 10 mM GSH by UPLC-MS analysis; type: ADME; conditions: pH 7.4, 4 µM; summary of the method: as §2
[8] = Produrg conversion in pH 7.4 PBS/30% methanol assessed as GSH-mediated nelfinavir formation by measuring half life at 4 uM in presence of 10 mM GSH by UPLC-MS analysis; type: ADME; conditions: pH 7.4, 4 µM; summary of the method: as §2
[9] = Stability of compound in PBS after 1 week by UPLC-MS analysis; type: physicochemical; conditions: read-out: Stability
[10] = Stability of compound in RPMI medium at 100 uM after 1 week by UPLC-MS analysis; type: physicochemical; conditions: read-out: Stability
Summary of the method: (§3)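 Heterodimer at 100 μM was held at 37 °C in 12D7 cell medium with 1% DMSO. The medium was RPMI 1640 with penicillin/streptomycin, 5 mM L-glutamine and 10% FBS. Every 24 h an aliquot was quenched 1:1 with ice-cold acetonitrile containing 1.0 mM 4-methoxybenzyl alcohol, then centrifuged. Supernatant was run on C8 RP-HPLC (0.05% TFA, 15–75% acetonitrile over 30 min, UV 254 nm), in duplicate.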

[11] = Produrg conversion in pH 7.4 PBS/30% methanol assessed as DTT-mediated darunavir formation by measuring half life at 4 uM in presence of 250 mM DTT by UPLC-MS analysis; type: ADME; conditions: buffer, pH 7.4, 4 µM; summary of the method: as §2
[12] = Stability of compound in PBS after 3 days by UPLC-MS analysis; type: physicochemical; conditions: read-out: Stability
[13] = Produrg conversion in pH 7.4 PBS/30% methanol assessed as GSH-mediated darunavir formation by measuring half life at 4 uM in presence of 10 mM GSH by UPLC-MS analysis; type: ADME; conditions: pH 7.4, 4 µM; summary of the method: as §2
[14] = Stability of compound in RPMI medium at 100 uM after 3 days by UPLC-MS analysis; type: physicochemical; conditions: read-out: Stability; summary of the method: as §3

SMILES	Activity [1]	Activity [4]	t1/2 [6]	t1/2 [7]	also measured
Nc1nc(NC2CC2)c2ncn([C@H]3C=C[C@@H](CO)C3)c2n1 [ABACAVIR]	Active				inhibition at 0.5 h (P-gp (ABCB1) [2]): < 10%; inhibition at 0.5 h (P-gp (ABCB1) [3]): < 10%
Cc1c(O)cccc1C(=O)N[C@@H](CSc1ccccc1)[C@H](O)CN1C[C@H]2CCCC[C@H]2C[C@H]1C(=O)NC(C)(C)C	Active	Active			
Cc1c(OC(=O)CCCSSCCCC(=O)OC[C@@H]2C=C[C@H](n3cnc4c(NC5CC5)nc(N)nc43)C2)cccc1C(=O)N[C@@H](CSc1ccccc1)[C@H](O)CN1C[C@H]2CCCC[C@H]2C[C@H]1C(=O)NC(C)(C)C	Active		31.8 h	29.4 h	t1/2 [5]: 1.2 h; t1/2 [8]: 10.3 h; remaining at 168 h [9]: > 95%; remaining at 168 h, 100 µM [10]: > 95%
CC(C)CN(C[C@@H](O)[C@H](Cc1ccccc1)NC(=O)O[C@H]1CO[C@H]2OCC[C@H]21)S(=O)(=O)c1ccc(N)cc1	Active	Active			
CC(C)CN(C[C@@H](OC(=O)CCCSSCCCC(=O)OC[C@@H]1C=C[C@H](n2cnc3c(NC4CC4)nc(N)nc32)C1)[C@H](Cc1ccccc1)NC(=O)O[C@H]1CO[C@H]2OCC[C@H]21)S(=O)(=O)c1ccc(N)cc1	Active		34.5 h	21.6 h	t1/2 [11]: 21.3 h; remaining at 72 h [12]: > 95%; t1/2 [13]: 36.3 h; remaining at 72 h, 100 µM [14]: > 95%
